# According to paper PMC2797757 (Journal of medicinal chemistry, 2009):
# “Also recorded” adds a separate entry of the source.
# Legend:
# [1] = system: MCF-7 human breast carcinoma cells; experiment: Growth of MCF-7 cells; format: cell-based; details: MCF7, 48 h, read-out: MCF-7 IC50 ± SD
# [2] = system: Saccharomyces cerevisiae BY4741 wild type strain; experiment: Yeast toxicity protocol; format: cell-based; details: 20 μM, growth recorded after 3 days at 28 °C; for effect on viability/growth of BY4741 strain cells: 18 h incubation; for serial dilution to which cell growth was limited: 10-fold serial cell dilution
# Outline: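 S. cerevisiae BY4741 (MATa his3Δ1 leu2Δ0 met15Δ0 ura3Δ0) grown at 28 °C in SD minimal medium with 2% glucose. Exponential cells (5 × 10^6/mL) exposed to 20 μM for 18 h at 28 °C, then centrifuged, washed twice with water and resuspended in SD. Serial 10-fold dilutions incubated overnight at 28 °C, spotted on YPD plates, and growth scored after 3 days at 28 °C.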
# tubulin = experiment: [3H]Colchicine binding assay; set-up: species or system bovine; details: Tubulin 1 μM; [3H]colchicine and inhibitor both 5 μM
# [3] = system: A10, rat embryonic aortic smooth muscle cells; experiment: Growth inhibition of nontransformed cells, A10; format: cell-based; details: read-out: A10 IC50 ± SD
# [4] = system: HAOSMC: human aortic smooth muscle cells; experiment: Growth inhibition of nontransformed cells, HAOSMC; format: cell-based; details: read-out: HAOSMC IC50 ± SD
# [5] = system: HEK, human embryonic kidney 293 cells; experiment: Growth inhibition, MTT, HEK; format: cell-based; details: read-out: HEK IC50 ± SD; MTT method; incubation 48 h
# [6] = system: U937, human leukemic monocyte lymphoma cells; experiment: Growth inhibition, MTT, U937; format: cell-based; details: read-out: U937 IC50 ± SD; MTT method; incubation 48 h
# [7] = system: HCT116/chr3 human colon cancer cells; experiment: Cell viability/proliferation assay, HCT116/chr3; format: cell-based; details: 24 h, control cells = 100%
# Outline: (§1)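 Cells grown at 37 °C, 5% CO2, in D-MEM with 10% fetal calf serum, 4 mM glutamine and 2 mM pyruvate; HCT116/chr3 also got 500 μg/mL G418. Seeded at 1 × 10^3 cells/well and treated 24 h later for 24 h from a 10 mM DMSO stock. Vehicle control was 1% DMSO. Tetrazolium reagent added for 4 h at 37 °C, then absorbance read at 492 nm. Quadruplicate, three repeats; results are % of control, mean ± SD.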
# [8] = system: HUVEC: human umbilical vein endothelial cells; experiment: Growth inhibition of nontransformed cells, HUVEC; format: cell-based; details: read-out: HUVEC IC50 ± SD
# [9] = system: PtK2: potorous tridactylis kidney epithelial cells; experiment: Growth inhibition of nontransformed cells, PtK2; format: cell-based, Potorus tridactylis; details: read-out: PtK2 IC50 ± SD
# [10] = system: HeLa cervical cancer cells; experiment: Cell viability/proliferation assay, HeLa; format: cell-based, human; details: 24 h, control cells = 100%
# Outline: as §1
# [11] = system: M14, human melanoma cells; experiment: Growth inhibition, MTT, M14; format: cell-based; details: read-out: M14 IC50 ± SD; MTT method; incubation 48 h
# M14 cells = experiment: Time-lapse microscopy, M14 cell morphology and growth; format: cell-based, human; details: 48 h treatment
# HEK cells = experiment: Time-lapse microscopy, HEK cell morphology and growth; format: cell-based, human; details: 48 h treatment
compound,measurement,setting,value
COc1cc(Sc2c[nH]c3ccccc23)cc(OC)c1OC [Compound 3],IC50,[1],34 ± 9 nM
COC(=O)c1[nH]c2ccccc2c1Sc1cc(OC)c(OC)c(OC)c1 [Compound 6],IC50,[1],25 ± 1 nM
COc1cc(Sc2c[nH]c3ccc(Cl)cc23)cc(OC)c1OC [Compound 12],IC50,[1],77 ± 7 nM
CCOC(=O)c1[nH]c2ccc(Cl)cc2c1Sc1cc(OC)c(OC)c(OC)c1 [Compound 18],IC50,[1],110 ± 2 nM
"COc1cc(Cn2cccc2C(=O)O)cc(OC)c1OC [Compound 54, 1-(3,4,5-Trimethoxybenzyl)-1H-pyrrole-2-carboxylic acid]",effect on viability/growth of BY4741 strain cells,[2],effectively inhibited growth; also recorded: strongly reduced the viability
same,serial dilution to which cell growth was limited,[2],first dilution
"(5-Bromo-1H-indol-3-yl)(3,4,5-trimethoxyphenyl)methanone [Compound 25]",inhibition colchicine binding (% ± SD),tubulin,45±5%
"(5-Methoxy-1H-indol-3-yl)-(3,4,5-trimethoxyphenyl)methanone [Compound 34]",inhibition colchicine binding (% ± SD),tubulin,32±7%
"Ethyl 5-Bromo-3-(3,4,5-trimethoxybenzoyl)-1H-indole-2-carboxylate [Compound 31]",inhibition colchicine binding (% ± SD),tubulin,58±2%
"Ethyl 5-Bromo-3-(3,4,5-trimethoxybenzyl)-1H-indole-2-carboxylate [Compound 32]",inhibition colchicine binding (% ± SD),tubulin,53±4%
"Ethyl 5-Bromo-3-(3,4,5-trimethoxyphenylthio)-1H-indole-2-carboxylate [Compound 30]",inhibition colchicine binding (% ± SD),tubulin,62±7%
"Ethyl 5-Methoxy-3-(3,4,5-trimethoxybenzoyl)-1H-indole-2-carboxylate [Compound 43]",inhibition colchicine binding (% ± SD),tubulin,49±4%
"Ethyl 5-Methoxy-3-(3,4,5-trimethoxybenzyl)-1H-indole-2-carboxylate [Compound 45]",inhibition colchicine binding (% ± SD),tubulin,42±4%
"Methyl 5-Bromo-3-(3,4,5-trimethoxybenzoyl)-1H-indole-2-carboxylate [Compound 28]",IC50,[3],280 ± 40 nM
same,IC50,[4],55 ± 40 nM
same,IC50,[5],131 ± 3 nM
same,IC50,[6],191 ± 7 nM
same,"% of cell proliferation, HCT116/chr3",[7]; 0.5 μM,59±0.2%
same,"% of cell proliferation, HCT116/chr3",[7]; 1 μM,66±3.5%
same,IC50,[8],150 nM
same,inhibition colchicine binding (% ± SD),tubulin,67±4%
same,IC50,[9],110 ± 60 nM
same,"% of cell proliferation, HeLa",[10]; 0.5 μM,41±1.1%
same,"% of cell proliferation, HeLa",[10]; 1 μM,47±0.4%
"Methyl 5-Bromo-3-(3,4,5-trimethoxybenzyl)-1H-indole-2-carboxylate [Compound 29]",IC50,[3],230 ± 100 nM
same,IC50,[4],35 ± 7 nM
same,IC50,[5],160 ± 5 nM
same,IC50,[6],159 ± 10 nM
same,"% of cell proliferation, HCT116/chr3",[7]; 0.5 μM,51±4.6%
same,"% of cell proliferation, HCT116/chr3",[7]; 1 μM,51±1.6%
same,effect on viability/growth of BY4741 strain cells,[2],significant BY4741 inhibition
same,serial dilution to which cell growth was limited,[2],third dilution
same,IC50,[8],140 ± 20 nM
same,IC50,[11],120 ± 10 nM
same,inhibition colchicine binding (% ± SD),tubulin,59±7%
same,IC50,[9],270 ± 100 nM
same,"% of cell proliferation, HeLa",[10]; 0.5 μM,52±0.4%
same,"% of cell proliferation, HeLa",[10]; 1 μM,45±1.6%
"Methyl 5-Bromo-3-(3,4,5-trimethoxyphenylthio)-1H-indole-2-carboxylate [Compound 27]",IC50,[3],230 ± 100 nM
same,IC50,[4],100 ± 30 nM
same,IC50,[5],189 ± 5 nM
same,IC50,[6],177 ± 10 nM
same,"% of cell proliferation, HCT116/chr3",[7]; 0.5 μM,57±0.9%
same,"% of cell proliferation, HCT116/chr3",[7]; 1 μM,62±1.9%
same,IC50,[8],140 ± 20 nM
same,IC50,[11],155 ± 9 nM
same,inhibition colchicine binding (% ± SD),tubulin,75±3%
same,IC50,[9],280 ± 30 nM
same,"% of cell proliferation, HeLa",[10]; 0.5 μM,53±0.1%
same,"% of cell proliferation, HeLa",[10]; 1 μM,60±0.1%
"Methyl 5-Methoxy-3-(3,4,5-trimethoxybenzoyl)-1H-indole-2-carboxylate [Compound 39]",IC50,[3],95 ± 80 nM
same,effect on M14 cell morphology,M14 cells,significant morphologic changes
same,IC50,[4],35 ± 7 nM
same,IC50,[5],140 ± 1 nM
same,IC50,[6],155 ± 10 nM
same,"% of cell proliferation, HCT116/chr3",[7]; 0.5 μM,57±3.4%
same,"% of cell proliferation, HCT116/chr3",[7]; 1 μM,55±1.2%
same,effect on HEK cell morphology,HEK cells,significant morphologic changes
same,effect on viability/growth of BY4741 strain cells,[2],significant inhibitory effects
same,IC50,[8],110 ± 60 nM
same,IC50,[11],100 ± 5 nM
same,inhibition colchicine binding (% ± SD),tubulin,78±6%
same,IC50,[9],190 ± 20 nM
same,"% of cell proliferation, HeLa",[10]; 0.5 μM,55±0.7%
same,"% of cell proliferation, HeLa",[10]; 1 μM,54±0.3%
"Methyl 5-Methoxy-3-(3,4,5-trimethoxybenzyl)-1H-indole-2-carboxylate [Compound 41]",IC50,[3],130 ± 100 nM
same,effect on M14 cell morphology,M14 cells,significant morphologic changes
same,IC50,[4],70 ± 10 nM
same,IC50,[5],181 ± 3 nM
same,IC50,[6],189 ± 5 nM
same,"% of cell proliferation, HCT116/chr3",[7]; 0.5 μM,69±6.7%
same,"% of cell proliferation, HCT116/chr3",[7]; 1 μM,69±0.3%
same,effect on HEK cell morphology,HEK cells,significant morphologic changes
same,IC50,[8],170 ± 50 nM
same,IC50,[11],137 ± 5 nM
same,inhibition colchicine binding (% ± SD),tubulin,59±1%
same,IC50,[9],190 ± 200 nM
same,"% of cell proliferation, HeLa",[10]; 0.5 μM,52±0.7%
same,"% of cell proliferation, HeLa",[10]; 1 μM,51±0.2%
"methyl 5-methoxy-3-(3,4,5-trimethoxyphenylthio)-1H-indole-2-carboxylate [Compound 36]",effect on viability/growth of BY4741 strain cells,[2],significant inhibitory effects
